Assay: Toxicity liver stage against HepG2, at 10uM
Type: cell-based
Set-up: test concentration 10 uM, cell line HepG2-A16-CD81EGFP
Details: human, HepG2-A16-CD81EGFP cells; read-out: INHIBITION
Outline: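 Uninfected HepG2-A16-CD81EGFP cells, 3 × 10^3 per well, 1536-well, plated on prespotted compound at 10 μM final, parasite-free screening media added to match infected plates; puromycin 10 μM positive, DMSO 0.5% negative; run in parallel with 48 h PbLuc assay at 37 °C, 5% CO2; viability by CellTiter-Glo luminescence, normalized to controls.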

Row | Structure (SMILES) | cytotoxicity at 10 µM
1 | O=C1CSC(c2ccc3c(c2)OCO3)c2cnn(C3CCCCC3)c2N1 (centres undefined) | -6.06%
2 | COC(=O)c1cccc(C(=O)NCc2ccc(C)o2)n1 | 11.5%
3 | Cc1cc(=O)n2nc(CNc3cc(Cl)ccc3C)nc2[nH]1 | -5.64%
4 | COc1ccc(NC(=O)c2cnc(N3CCN(C)CC3)nc2C)cc1 | -3.45%
5 | CN1CCC(N(C)C(=O)c2cnn(-c3cc(F)ccc3F)c2N)CC1 | -8.47%
6 | COCCn1cc(CCC(=O)Nc2c(C)nn(C)c2C)c2ccccc21 | -177%
7 | CN(C)S(=O)(=O)N1CCC(c2nnc(C(F)(F)F)o2)CC1 | 3.79%
8 | CS(=O)(=O)N1C[C@@H](C(=O)Nc2cnccn2)C[C@H]2OCC[C@H]21 | 17.3%
9 | CCN(CC)c1ccc2ccc(C(=O)O)cn12 | 1.42%
10 | Cc1nnn2c1COC(CNCc1ccncc1)C2 (centres undefined) | 7.48%
11 | CS(=O)(=O)N1C[C@@H]2COC[C@@H](CC(=O)N3CCCO3)[C@@H]2C1 | 11.1%
12 | CN(C)C(=O)COCc1ncn2c1CN(c1ncc(F)cn1)CCC2 | 6.01%
13 | CC(C)C(=O)N1CCCC12CCCN(C(=O)c1ccno1)C2 (centres undefined) | 5.35%
14 | Cc1nnc([C@@H]2CCO[C@@H]3CCN(C(=O)Cc4ccccn4)C[C@@H]32)o1 | 10.1%
15 | CCNC(=O)Cc1n[nH]c(-c2cncc(Br)c2)n1 | 1.2%
16 | CCC1=NC(SCC(=O)c2ccc(C)cc2)c2cc(CC)sc2N1 (centres undefined) | 9.76%
17 | CCCN(CCC)C(=O)Cn1c(SC)nc2ccsc2c1=O | 3.88%
18 | Cn1nccc1C(=O)N1CCOC(Cc2cccnc2)C1 (centres undefined) | -7.95%
19 | CC(=O)N1CCCC1c1nccnc1Nc1cccc(C)n1 (centres undefined) | 1.31%
20 | O=C(COc1cc(Cl)cc(Cl)c1)NCc1nncn1C1CC1 | -11.5%
21 | CCCc1nc(CN(CCO)Cc2cc(Br)ccc2F)no1 | -5.1%
22 | Cc1cc(C)n2cc(CN3CCC(N4CCN(C)C4=O)CC3)nc2n1 | 3.66%

Row | Structure (SMILES) | cytotoxicity at 10 µM
23 | Cc1cc(C)n(CC2CCCN2Cc2cccc(C#N)c2)n1 (centres undefined) | 11.2%
24 | Cc1nn(C)c(C)c1C(=O)N1CCN(C(=O)CC2CCCCC2)CC1 | -2.55%
25 | CC(NC(=O)NCCn1ccnc1)c1nncn1C (centres undefined) | -8.92%
26 | Cc1cc(CNCC2CCCN(C(=O)OC(C)(C)C)C2)no1 (centres undefined) | 6.22%
27 | CCCc1nc(CN2CCCC2Cn2cccn2)cs1 (centres undefined) | -4.45%
28 | CSC(C)C(=O)NCCC(=O)N1CCN(c2ccccn2)CC1 (centres undefined) | 3.05%
29 | Cc1ccc(NC(=O)CNc2ccccc2C(N)=O)c(C)c1 | 1.15%
30 | Cc1cccc(C(=O)Nc2cccc3c2C(=O)NC3)n1 | 1.14%
31 | Cc1ccc(C(=O)N2CCN(c3ccnc4ccsc34)CC2)o1 | 38.7%
32 | NC(=O)NC(=O)CNC1(c2ccc(Cl)cc2)CCCC1 | 15.7%
33 | O=C(CCN1C(=O)CCC1=O)Nc1ccc(OCC(F)(F)F)nc1 | -13.4%
34 | N#CCc1ccc(OCC(=O)NS(=O)(=O)c2ccc(Cl)s2)cc1 | 6.41%
35 | COc1ccc(COCC(O)CN(C)c2ccc(C)cc2C)cc1 (centres undefined) | 1.6%
36 | CCC(C)(NCc1ncc(C(C)C)o1)c1nccs1 (centres undefined) | 18.9%
37 | CC(=O)N1CCC(NC(=O)NCCCc2cn[nH]c2C)CC1 | -4.2%
38 | Cc1cnn(CC2CCCN2C(=O)Cc2cn3ccsc3n2)c1 (centres undefined) | -10.1%
39 | CN(Cc1cccc(OC(F)(F)F)c1)C(=O)c1ccncc1F | 3.76%
40 | COCc1ccccc1NC(=O)[C@@H]1CCCN1C(=O)c1ccco1 | -6.34%
41 | Cc1nc(CN2CCC3(C2)CN(C(=O)c2conc2C)C3)cs1 | -105%
42 | O=C1[C@H]2CN(Cc3ccoc3)C[C@@H]2CCN1Cc1cccnc1 | -71.5%
43 | CCOCc1ncn2c1CN(C(=O)c1ccoc1)CC2 | -72.6%
44 | O=C(c1cccs1)N1CCCn2cnc(COCC3CC3)c2C1 | -81.3%

Row | Structure (SMILES) | cytotoxicity at 10 µM
45 | Cn1cc(C2COC3(CCN(C(=O)Cn4cccn4)CC3)C2)cn1 (centres undefined) | 2.7%
46 | O=C(c1ccoc1)N1CCCn2cnc(COCC3CC3)c2C1 | 2.47%
47 | Cc1cncc(C(=O)N2Cc3ccccc3C3(CCN(C)CC3)C2)c1 | 4.37%
48 | Cc1ccc(C(=O)N2C[C@H]3CCC[C@@]3(COCc3cccnc3)C2)s1 | 3.24%
49 | c1ccc(-c2nc3c(c(NCc4nnc5n4CCC5)n2)CCNC3)cc1 | -3.71%
50 | CCN(CC)C(=O)Cn1cc(C(=O)NCCc2nc(C)c(C)s2)nn1 | 2.22%
51 | CCOc1ccc(CN(CCOC)C(=O)c2ccncc2Cl)cc1 | 5.82%
52 | CN(Cc1ccc(-n2cccn2)cc1)Cc1ncc[nH]1 | 1.79%
53 | Cc1cnc(N2CCCC(c3ccccc3)C2)nc1-c1ncnn1C (centres undefined) | -1.79%
54 | Cc1noc(C)c1CN(C)Cc1cnc(N2CCOCC2)nc1 | -2.28%
55 | c1cc2c(cc1-c1noc3c1CN(C1CCC1)CC3)OCO2 | -18.4%
56 | CC(C)(C)CCN1CCCC(Cn2cc(CCO)nn2)C1 (centres undefined) | -13.9%
57 | Cc1nc[nH]c1CN1CCC(CNC(=O)c2cccc3cnccc23)C1 (centres undefined) | -10.1%
58 | CC[C@@H](c1ccccc1)n1c(CCN)n[nH]c1=O | 5.33%
59 | Cc1ccc(NC(=O)[C@H]2C[C@H](C(=O)O)CN(CC3CC3)C2)cn1 | 0.999%
60 | CCNC(=O)[C@@H]1C[C@H](NC(=O)Cn2ccnc2)CN1Cc1ccsc1 | 5.89%
61 | CN(CCO)Cc1nnc(C2CCN(C(=O)C3CCOCC3)CC2)n1C | 2.01%
62 | CN(Cc1ccncn1)C(=O)CCC(=O)NC1CCCC1 | -1.01%
63 | Cc1ccc(-c2cccc(N3CCC(NC4CCOCC4)CC3)c2)cc1 | -12.3%
64 | O=C1[C@@H]2CN(c3ncccc3Cl)C[C@]2(C(=O)O)CN1CC1CC1 | 1.04%
65 | O=C1NCCCc2[nH]c(-c3nc(C4CC4)no3)nc21 | -5.74%
66 | CSC(C)C(=O)N1CCC(Oc2cc(C)ccc2F)(C(=O)O)CC1 (centres undefined) | 2.88%

Row | Structure (SMILES) | cytotoxicity at 10 µM
67 | OC1(CNCCc2csc(-c3ncccn3)n2)CCNC1 (centres undefined) | -8.44%
68 | CC(C)c1nccc(-c2nccn2CCS(C)(=O)=O)n1 | 4.68%
69 | Cc1ccc(F)cc1-n1c(CCCN2CCOCC2)n[nH]c1=O | 7.32%
70 | COc1ncc(-c2c(C#N)c(N)nc3c2CCc2[nH]ccc2-3)cn1 | 6.47%
71 | O=C(NC1CC1)c1cn(C2CCN(c3cc(C4CC4)ncn3)CC2)nn1 | 27.8%
72 | Cc1ccc(CC(=O)N2CCCC(c3cc(C(N)=O)[nH]n3)C2)cn1 (centres undefined) | -14.2%
73 | CN(C)c1ccc(C(=O)NCCCNc2ccc(C(F)(F)F)cn2)cc1 | -7.66%
74 | CC(C)(C)c1noc(CN2CCCCC2Cn2cncn2)n1 (centres undefined) | -2.4%
75 | O=C(CN1CCc2c(ncn2C2CC2)C1)NC1CCN(C2CC2)CC1 | -8.44%
76 | CC(C(=O)NCc1cccc(N2CCCC2=O)c1)S(C)(=O)=O (centres undefined) | 2.66%
77 | CCNC(=O)N(C)C(c1cccc(F)c1)c1ccccn1 (centres undefined) | -11.6%
78 | COc1ccc(C(=O)N2CCCCC2c2nc(C)cs2)nn1 (centres undefined) | -6.77%
79 | Cc1ccccc1CN1CCN(Cc2nccn2C)CC1 | -10.1%
80 | Cc1nccn1CC1CCCN1S(=O)(=O)Cc1ccccc1 (centres undefined) | -18%
81 | CC(O)CN1CCN(C(=O)c2ccc(N(C)C)nc2)CC1 (centres undefined) | -9.78%
82 | N#Cc1ccccc1OCCN1CCn2c(nnc2C2CC2)C1 | 2.94%
83 | O=C(Cc1csc(-c2nnc[nH]2)n1)N1CCCC1Cn1cccn1 (centres undefined) | -2.48%
84 | CCCc1nc(CN2CCCC(Cn3cncn3)C2)no1 (centres undefined) | -4.02%
85 | CC(NC(=O)CCOc1ccccc1Cl)c1nnc2n1CCC2 (centres undefined) | -6.46%
86 | CC(NC(=O)CCn1cncn1)c1nnc2n1CCCCC2 (centres undefined) | -9.26%
87 | Cc1cnn(CC2CCCN2C(=O)c2ccc3[nH]nnc3c2)c1 (centres undefined) | 1.03%
88 | Cc1nc(C)n(CC2CCCN(CCNC(=O)OC(C)(C)C)C2)n1 (centres undefined) | 1.08%

Row | Structure (SMILES) | cytotoxicity at 10 µM
89 | NCc1ccccc1Sc1ccc(O)cc1 | 1.31%
90 | Cc1ncsc1CN1C[C@@H]2COC[C@]2(C(=O)NCC2CC2)C1 | 5.38%
91 | Cc1ccc(C(=O)N2CCC3(CC2)CC(c2cnn(C)c2)CO3)cn1 (centres undefined) | -69.5%
92 | Cc1cnc(N2CC[C@H]3[C@H](C[C@@H](CN(C)C)N3C)C2)nc1 | 5.71%
93 | CN(C)CCNC(=O)[C@H]1C[C@H]2CN(c3ncccn3)C[C@H]2N1C | 9.52%
94 | Cc1ccc(N2CC3(COCCN(Cc4cccnc4)C3)OCC2=O)s1 (centres undefined) | 2.39%
95 | Cc1cccc(CN2C[C@@H]3OCCN(CC(=O)N(C)C)[C@@H]3C2)c1 | -110%
96 | Cc1ccoc1C(=O)N1Cc2c(Cn3ccnc3)nn(C)c2C1 | -68.5%
97 | CCS(=O)(=O)NC[C@]12COC[C@H]1CN(Cc1cccc(OC)c1)C2 | -6.23%
98 | COCCN1CCO[C@@H]2CN(Cc3cc(OC)cc(OC)c3)C[C@@H]2C1 | 38.8%
99 | CC1=N[C@@]2(CC[C@@H]3CN(CC(C)C)C[C@@H]32)C(=O)N1CC(C)C | -79.6%
100 | c1cncc(COC[C@H]2CC[C@H]3[C@H](CCN3Cc3nccs3)O2)c1 | -69.6%
101 | c1ccc(OCc2nnc3n2CCN(CC2CC2)C3)nc1 | -0.945%
102 | Cc1nnn2c1COC(CNCc1ccccn1)C2 (centres undefined) | 0.903%
103 | CS(=O)(=O)N1CCC2(CC1)CN(CC1CCOC1)c1ccccc12 (centres undefined) | -108%
104 | CCC(=O)N1Cc2nccn2CC(CN(C)Cc2cccnc2)C1 (centres undefined) | 3.55%
105 | CS(=O)(=O)N1CC[C@H]2OCC[C@@]2(C(=O)NCc2ccccn2)C1 | -84.7%
106 | O=C(C1CCCC1)N1CCC2(CC1)COCCN2CC1CC1 | 5.01%
107 | COc1ccc(F)c(-c2ncccc2C(=O)N2C[C@@H]3CC[C@H]2C3)c1 | -6.12%
108 | COCCN1C(=O)[C@@H]2CC[C@H]1CN(S(=O)(=O)c1ccc(C#N)cc1)C2 | -2.59%
109 | CC(C)=CCN1C[C@@H]2CC[C@H]1CN(C(=O)c1ccc(S(N)(=O)=O)cc1)C2 | -5.96%

From ChEMBL document CHEMBL4513216, “Probing the Open Global Health Chemical Diversity Library for Multistage-Active Starting Points for Next-Generation Antimalarials” (ACS Infect Dis, 2020)
